According to ChEMBL document CHEMBL1138769, “Antimitotic activity of 5-hydroxy-7-methoxy-2-phenyl-4-quinolones” (J Med Chem, 2004):

Legend:
K562 [1] = assay: Ability to induce cells in S phase; format: functional, Homo sapiens; design: concentration or dose not given beside the values
In short: (§1)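 K562 human leukemic cells exposed continuously to test compound at 5 μM for 24 h. 10⁶ cells/mL resuspended in propidium iodide, held at 4 °C overnight, analysed by flow cytometry for DNA content. Doublets and aggregates excluded on FL2-area/FL2-width plot. Fraction of population in G0/G1, S and G2/M calculated.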

K562 [2] = assay: Ability to induce cells in G0/G1 phase; format: functional, Homo sapiens; design: concentration or dose not given beside the values; in short: as §1
K562 [3] = assay: Ability to induce cells in G2/M phase; format: functional, Homo sapiens; design: concentration or dose not given beside the values; in short: as §1
K562 [4] = assay: Inhibitory concentration against K562 cell line; format: functional, cell-based; details: Homo sapiens
In short: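 MTT viability assay on exponentially growing K562 cells seeded at 3 × 10³ cells/well, grown 24 h before drug addition. After 72 h drug exposure MTT reagent added. Viability is absorbance as percent of untreated control wells. IC50 is the concentration giving 50% loss of viability. Triplicate wells, at least three separate experiments.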

[5] = system: NCI-60 human tumor cell line panel (Homo sapiens); assay: Growth inhibitory concentration is the concentration that reduced growth of NCI-60 cell lines by 50%

| IC50 (K562 [4]) [nM] | SMILES | Activity (K562 [1]) [%] | Activity (K562 [2]) [%] | Activity (K562 [3]) [%] | GI50 [5] [µM] |
| --- | --- | --- | --- | --- | --- |
|  | COc1cc(O)c2c(O)cc(-c3cccc(OC(F)(F)F)c3)nc2c1 | 35 | 32 | 32 |  |
|  | COc1cc(O)c2c(O)cc(-c3cc(F)cc(F)c3)nc2c1 | 40 | 42 | 18 |  |
|  | COc1cc(O)c2c(O)cc(-c3cccc(I)c3)nc2c1 | 50 | 44 | 6 |  |
| 3000 | CC[C@]1(O)C[C@@H]2CN(CCc3c([nH]c4ccccc34)[C@@](C(=O)OC)(c3cc4c(cc3OC)N(C)[C@H]3[C@@](O)(C(=O)OC)[C@H](OC(C)=O)[C@]5(CC)C=CCN6CC[C@]43[C@@H]65)C2)C1 [VINBLASTINE] | 30 | 33 | 37 |  |
|  | CCn1c(-c2cccc(F)c2)cc(=O)c2c(O)cc(OC)cc21 | 28 | 53 | 19 |  |
| 1800 | COc1cc(O)c2c(O)cc(-c3ccccc3)nc2c1 | 26 | 7 | 66 | 8.7 |
|  | COc1cc(O)c2c(O)cc(-c3ccc(OC)c(F)c3)nc2c1 | 53 | 26 | 20 |  |
|  | COc1cc(O)c2c(O)cc(-c3cccc(CCl)c3)nc2c1 | 51 | 30 | 18 |  |
|  | CCn1c(-c2ccccc2)cc(=O)c2c(O)cc(OC)cc21 | 46 | 43 | 11 |  |
|  | COc1cccc(-c2cc(O)c3c(O)cc(OC)cc3n2)c1 | 41 | 28 | 31 | 9.7 |
|  | COc1cc(O)c2c(O)cc(Cc3ccccc3)nc2c1 | 50 | 41 | 9 |  |
|  | COc1cc2nc(-c3ccccc3)cc(O)c2c(OC)c1OC | 48 | 47 | 5 |  |
|  | COc1cc(O)c2c(O)cc(-c3cccc(-c4ccccc4)c3)nc2c1 | 45 | 46 | 9 |  |
|  | CCc1ccc(-c2cc(O)c3c(O)cc(OC)cc3n2)cc1 | 48 | 26 | 25 |  |
|  | CC(=O)O[C@H]1C(=O)[C@@]2(C)[C@H]([C@H](OC(=O)c3ccccc3)[C@]3(O)C[C@H](OC(=O)[C@H](O)[C@@H](NC(=O)c4ccccc4)c4ccccc4)C(C)=C1C3(C)C)[C@]1(OC(C)=O)CO[C@@H]1C[C@@H]2O [PACLITAXEL] | 18 | 11 | 71 |  |
| 1500 | COc1cc(O)c2c(O)cc(-c3ccccc3F)nc2c1 | 37 | 23 | 41 | 9.9 |
|  | COc1cc2nc(-c3ccccc3)cc(O)c2c(O)c1OC | 45 | 47 | 8 |  |
|  | COc1cc(O)c2c(O)cc(-c3cccc(Cl)c3)nc2c1 | 35 | 33 | 32 |  |
|  | COc1cc(O)c2c(O)cc(-c3ccc(F)c(F)c3)nc2c1 | 69 | 22 | 9 |  |
| 800 | COc1cc(O)c2c(O)cc(-c3cccc(F)c3)nc2c1 | 30 | 9 | 60 | 14.5 |
|  | COc1cc(O)c2c(O)cc(-c3ccc(C)c(F)c3)nc2c1 | 54 | 28 | 18 |  |
|  | Oc1cccc2nc(-c3cccc(F)c3)cc(O)c12 | 33 | 17 | 49 |  |
|  | COc1cc(O)c2c(O)cc(-c3cccnc3)nc2c1 | 31 | 24 | 45 |  |
|  | COc1cc(O)c2c(O)cc(-c3cccc(Br)c3)nc2c1 | 37 | 51 | 12 |  |
|  | COc1cc(O)c2c(O)cc(-c3ccc(F)cc3)nc2c1 | 36 | 54 | 10 |  |
|  | Oc1cccc2nc(-c3ccccc3)cc(O)c12 | 52 | 26 | 21 |  |
|  | COc1cc(O)c2c(O)cc(-c3cccc(C(F)(F)F)c3)nc2c1 | 38 | 41 | 20 |  |
